Measured values: ChEMBL document CHEMBL5058577, “EUbOPEN Chemogenomics Library 2 (Multiplex)” (2022)

Tested on: Fibroblast
Experiment: Multiplex assay against human fibroblast
Format: toxicity, cell-based
Outline: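 Tubulin, mitochondrial-mass and membrane-permeability phenotypes are per cents of healthy-nucleus cells. Cells were gated by CellPathfinder machine learning into Hoechst high-intensity objects or normal cells, normal cells into healthy, pyknosed or fragmented nuclei, and pyknosed cells into mitotic or apoptotic. Before that, live cells stained at seeding with Hoechst33342, BioTracker Green Microtubule Cytoskeleton Dye, MitoTracker Red and Annexin V Alexa Fluor 680 were imaged on a CQ1 microscope at 37°C and 5% CO2 after compound addition.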

[1] = 12 h, 1 µM, compound concentration 1 uM, replicate 1
[2] = 12 h, 1 µM, compound concentration 1 uM, replicate 2
[3] = 12 h, 10 µM, compound concentration 10 uM, replicate 1
[4] = 12 h, 10 µM, compound concentration 10 uM, replicate 2
[5] = 24 h, 1 µM, compound concentration 1 uM, replicate 1
[6] = 24 h, 1 µM, compound concentration 1 uM, replicate 2
[7] = 24 h, 10 µM, compound concentration 10 uM, replicate 1
[8] = 24 h, 10 µM, compound concentration 10 uM, replicate 2
[9] = 48 h, 1 µM, compound concentration 1 uM, replicate 1
[10] = 48 h, 1 µM, compound concentration 1 uM, replicate 2
[11] = 48 h, 10 µM, compound concentration 10 uM, replicate 1
[12] = 48 h, 10 µM, compound concentration 10 uM, replicate 2

## CC(C)c1noc(N2CCC(COc3ccc(-c4ccc(S(C)(=O)=O)cc4)nc3)CC2)n1 [GSK-1292263]
[1]
  Population Apoptotic (%): 38%
  Population Fragmented Nuclei (%): 14%
  Population Healthy Nuclei (%): 74%
  Population Hoechst High Intensity Objects (%): 2%
  Population Membrane Permeable-Phenotype (%): 0%
  Population Mitochondria Different-Phenotype (%): 1%
  Population Mitotic Cells (%): 61%
  Population Normal (%): 97%
  Population Pyknosed Nuclei (%): 11%
  Population Tubulin-Different-Phenotype (%): 21%
  Total Cell Count: 189
[2]
  Population Apoptotic (%): 29%
  Population Fragmented Nuclei (%): 18%
  Population Healthy Nuclei (%): 50%
  Population Hoechst High Intensity Objects (%): 6%
  Population Membrane Permeable-Phenotype (%): 4%
  Population Mitochondria Different-Phenotype (%): 5%
  Population Mitotic Cells (%): 70%
  Population Normal (%): 93%
  Population Pyknosed Nuclei (%): 31%
  Population Tubulin-Different-Phenotype (%): 41%
  Total Cell Count: 149
[3]
  Population Apoptotic (%): 39%
  Population Fragmented Nuclei (%): 8%
  Population Healthy Nuclei (%): 65%
  Population Hoechst High Intensity Objects (%): 3%
  Population Membrane Permeable-Phenotype (%): 1%
  Population Mitochondria Different-Phenotype (%): 5%
  Population Mitotic Cells (%): 60%
  Population Normal (%): 96%
  Population Pyknosed Nuclei (%): 26%
  Population Tubulin-Different-Phenotype (%): 39%
  Total Cell Count: 162
[4]
  Population Apoptotic (%): 35%
  Population Fragmented Nuclei (%): 26%
  Population Healthy Nuclei (%): 45%
  Population Hoechst High Intensity Objects (%): 2%
  Population Membrane Permeable-Phenotype (%): 6%
  Population Mitochondria Different-Phenotype (%): 10%
  Population Mitotic Cells (%): 64%
  Population Normal (%): 97%
  Population Pyknosed Nuclei (%): 27%
  Population Tubulin-Different-Phenotype (%): 61%
  Total Cell Count: 145
[5]
  Population Apoptotic (%): 50%
  Population Fragmented Nuclei (%): 9%
  Population Healthy Nuclei (%): 78%
  Population Hoechst High Intensity Objects (%): 3%
  Population Membrane Permeable-Phenotype (%): 1%
  Population Mitochondria Different-Phenotype (%): 0%
  Population Mitotic Cells (%): 50%
  Population Normal (%): 96%
  Population Pyknosed Nuclei (%): 11%
  Population Tubulin-Different-Phenotype (%): 17%
  Total Cell Count: 182
[6]
  Population Apoptotic (%): 44%
  Population Fragmented Nuclei (%): 20%
  Population Healthy Nuclei (%): 53%
  Population Hoechst High Intensity Objects (%): 7%
  Population Membrane Permeable-Phenotype (%): 4%
  Population Mitochondria Different-Phenotype (%): 2%
  Population Mitotic Cells (%): 55%
  Population Normal (%): 92%
  Population Pyknosed Nuclei (%): 25%
  Population Tubulin-Different-Phenotype (%): 41%
  Total Cell Count: 142
[7]
  Population Apoptotic (%): 52%
  Population Fragmented Nuclei (%): 12%
  Population Healthy Nuclei (%): 67%
  Population Hoechst High Intensity Objects (%): 2%
  Population Membrane Permeable-Phenotype (%): 1%
  Population Mitochondria Different-Phenotype (%): 5%
  Population Mitotic Cells (%): 47%
  Population Normal (%): 97%
  Population Pyknosed Nuclei (%): 20%
  Population Tubulin-Different-Phenotype (%): 50%
  Total Cell Count: 168
[8]
  Population Apoptotic (%): 46%
  Population Fragmented Nuclei (%): 21%
  Population Healthy Nuclei (%): 55%
  Population Hoechst High Intensity Objects (%): 3%
  Population Membrane Permeable-Phenotype (%): 10%
  Population Mitochondria Different-Phenotype (%): 10%
  Population Mitotic Cells (%): 53%
  Population Normal (%): 96%
  Population Pyknosed Nuclei (%): 23%
  Population Tubulin-Different-Phenotype (%): 56%
  Total Cell Count: 123
[9]
  Population Apoptotic (%): 66%
  Population Fragmented Nuclei (%): 19%
  Population Healthy Nuclei (%): 74%
  Population Hoechst High Intensity Objects (%): 3%
  Population Membrane Permeable-Phenotype (%): 0%
  Population Mitochondria Different-Phenotype (%): 1%
  Population Mitotic Cells (%): 33%
  Population Normal (%): 96%
  Population Pyknosed Nuclei (%): 6%
  Population Tubulin-Different-Phenotype (%): 22%
  Total Cell Count: 193
[10]
  Population Apoptotic (%): 54%
  Population Fragmented Nuclei (%): 27%
  Population Healthy Nuclei (%): 47%
  Population Hoechst High Intensity Objects (%): 8%
  Population Membrane Permeable-Phenotype (%): 13%
  Population Mitochondria Different-Phenotype (%): 4%
  Population Mitotic Cells (%): 45%
  Population Normal (%): 91%
  Population Pyknosed Nuclei (%): 24%
  Population Tubulin-Different-Phenotype (%): 55%
  Total Cell Count: 156
[11]
  Population Apoptotic (%): 63%
  Population Fragmented Nuclei (%): 13%
  Population Healthy Nuclei (%): 65%
  Population Hoechst High Intensity Objects (%): 2%
  Population Membrane Permeable-Phenotype (%): 0%
  Population Mitochondria Different-Phenotype (%): 8%
  Population Mitotic Cells (%): 36%
  Population Normal (%): 97%
  Population Pyknosed Nuclei (%): 20%
  Population Tubulin-Different-Phenotype (%): 48%
  Total Cell Count: 164
[12]
  Population Apoptotic (%): 50%
  Population Fragmented Nuclei (%): 31%
  Population Healthy Nuclei (%): 51%
  Population Hoechst High Intensity Objects (%): 0%
  Population Membrane Permeable-Phenotype (%): 9%
  Population Mitochondria Different-Phenotype (%): 14%
  Population Mitotic Cells (%): 50%
  Population Normal (%): 100%
  Population Pyknosed Nuclei (%): 17%
  Population Tubulin-Different-Phenotype (%): 76%
  Total Cell Count: 125
